Measurements: PMC8791284 (SLAS discovery : advancing life sciences R & D, 2021)

Columns and labels:
[1] = system: BRAF^V600E-expressing MEFs; test: Cell proliferation assay, BRAF^V600E MEFs; assay type: cell-based, mouse; settings: versus other MEF panel lines, Fig. 1E
[2] = system: CDK9 (Ser2-RNA polymerase II phosphorylation); test: Western blot of phospho-Ser2 RNA polymerase II in KRAS^G12D MEFs; assay type: cell-based, mouse; settings: 6 h, 0.1, 1 and 10 μM
[3] = system: KRAS^G12D-expressing MEFs; test: ATP-based cell viability assay; set-up: species or system mouse; settings: Suppl. Fig. S3
Procedure, shortened: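 KRAS^G12D- and HRAS^WT-expressing mouse embryonic fibroblasts are dispensed onto plates pre-spotted with test compound from 10 mM stocks. Test compound is used at 5 μM final for the primary screen, or as serial dilutions for dose–response. After 72 h, CellTiter-Glo reagent is added, incubated 15 min, and luminescence is read. Each plate is checked by Z' factor and carries a reference HSP-90 inhibitor dose–response.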

Structure (SMILES) | specific activity against BRAF^V600E-expressing MEFs [1] | phosphorylation level of Ser2-RNA polymerase II [2] | sensitivity of KRAS^G12D MEFs versus HRAS^WT MEFs in cell viability assay [3]
CC(C)(C)c1nc(-c2cccc(NS(=O)(=O)c3c(F)cccc3F)c2F)c(-c2ccnc(N)n2)s1 [dabrafenib] | showed specific activity |  | 
CC(C)(C)c1cnc(CSc2cnc(NC(=O)C3CCNCC3)s2)o1 [SNS032] |  | diminished the Ser2 phosphorylation level in a dose-dependent manner | more sensitive
CCCS(=O)(=O)Nc1ccc(F)c(C(=O)c2c[nH]c3ncc(-c4ccc(Cl)cc4)cc23)c1F [vemurafenib] | showed specific activity |  | 
